# Activity calls are given as the source filed them. No cut-off for these calls is given here.
# Key:
# [1] = Metabolic stability in dog liver microsomes assessed as parent compound remaining at 1 uM measured after 60 mins in presence of NADPH by HPLC-MS/MS analysis; type: ADME, Canis lupus familiaris, Microsome; settings: read-out: Stabilty
# How it was run: (§1)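 Compound at 1 μM incubated with 0.5 mg/mL liver microsomes and 1 mM NADPH. Samples taken at 0, 10, 15, 30, 45 and 60 min and quenched with acetonitrile. After centrifugation, supernatant analysed by HPLC-MS/MS, with percent parent remaining relative to the 0 min area.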
# MDA-MB-231 [2] = test: Induction of apoptosis in human MDA-MB-231 cells assessed as live cells at 0.1 uM incubated for 24 hrs by annexin V-FITC and propidium iodide staining based flow cytometry analysis (reference value: 96.95 %); type: functional
# [3] = molecular target: Fibroblast growth factor receptor 3 (Homo sapiens, UniProt P22607); test: Inhibition of human recombinant FGFR3 (447 to 761 residues) using poly(Glu,Tyr)4:1 as substrate incubated for 40 mins in presence of [gamma33P-ATP] by radiometric scintillation counting analysis
# Sequence of Fibroblast growth factor receptor 3 (P22607 whole entry, the tested form may be a part): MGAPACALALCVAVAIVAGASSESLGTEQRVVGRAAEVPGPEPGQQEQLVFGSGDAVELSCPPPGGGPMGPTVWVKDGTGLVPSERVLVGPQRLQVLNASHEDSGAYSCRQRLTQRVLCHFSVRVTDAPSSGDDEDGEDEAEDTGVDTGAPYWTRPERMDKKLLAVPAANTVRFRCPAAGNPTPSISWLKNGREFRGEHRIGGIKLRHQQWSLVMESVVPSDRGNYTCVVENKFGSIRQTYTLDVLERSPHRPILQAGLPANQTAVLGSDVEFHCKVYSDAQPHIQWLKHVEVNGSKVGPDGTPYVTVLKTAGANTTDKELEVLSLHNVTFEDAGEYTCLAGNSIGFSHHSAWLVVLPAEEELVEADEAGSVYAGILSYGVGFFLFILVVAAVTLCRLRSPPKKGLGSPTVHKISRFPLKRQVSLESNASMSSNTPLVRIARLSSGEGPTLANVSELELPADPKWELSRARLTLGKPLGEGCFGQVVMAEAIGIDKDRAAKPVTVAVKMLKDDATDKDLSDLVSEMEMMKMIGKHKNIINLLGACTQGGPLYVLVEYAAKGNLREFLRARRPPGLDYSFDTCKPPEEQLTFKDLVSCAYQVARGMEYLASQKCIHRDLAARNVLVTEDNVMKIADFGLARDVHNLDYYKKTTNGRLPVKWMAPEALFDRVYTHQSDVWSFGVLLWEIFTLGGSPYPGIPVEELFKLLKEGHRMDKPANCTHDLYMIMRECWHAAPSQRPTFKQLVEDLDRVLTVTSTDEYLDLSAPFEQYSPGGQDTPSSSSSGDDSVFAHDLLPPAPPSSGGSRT
# How it was run: (§2)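 Radiometric kinase assay run as an external profiling service, with ATP at the Km of each kinase. IC50 values are means of two independent experiments.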
# [4] = Metabolic stability in mouse liver microsomes assessed as parent compound remaining at 1 uM measured after 60 mins in presence of NADPH by HPLC-MS/MS analysis; type: ADME, Microsome; settings: read-out: Stabilty; how it was run: as §1
# Activated CDC42 kinase 1 = Activated CDC42 kinase 1 (Homo sapiens, UniProt Q07912); test: Inhibition of human recombinant ACK1 (1 to 389 residues) using EFPIYDFLPAKKK as substrate incubated for 40 mins in presence of [gamma33P-ATP] by radiometric scintillation counting analysis; how it was run: as §2
# Sequence of Activated CDC42 kinase 1 (Q07912 whole entry, the tested form may be a part): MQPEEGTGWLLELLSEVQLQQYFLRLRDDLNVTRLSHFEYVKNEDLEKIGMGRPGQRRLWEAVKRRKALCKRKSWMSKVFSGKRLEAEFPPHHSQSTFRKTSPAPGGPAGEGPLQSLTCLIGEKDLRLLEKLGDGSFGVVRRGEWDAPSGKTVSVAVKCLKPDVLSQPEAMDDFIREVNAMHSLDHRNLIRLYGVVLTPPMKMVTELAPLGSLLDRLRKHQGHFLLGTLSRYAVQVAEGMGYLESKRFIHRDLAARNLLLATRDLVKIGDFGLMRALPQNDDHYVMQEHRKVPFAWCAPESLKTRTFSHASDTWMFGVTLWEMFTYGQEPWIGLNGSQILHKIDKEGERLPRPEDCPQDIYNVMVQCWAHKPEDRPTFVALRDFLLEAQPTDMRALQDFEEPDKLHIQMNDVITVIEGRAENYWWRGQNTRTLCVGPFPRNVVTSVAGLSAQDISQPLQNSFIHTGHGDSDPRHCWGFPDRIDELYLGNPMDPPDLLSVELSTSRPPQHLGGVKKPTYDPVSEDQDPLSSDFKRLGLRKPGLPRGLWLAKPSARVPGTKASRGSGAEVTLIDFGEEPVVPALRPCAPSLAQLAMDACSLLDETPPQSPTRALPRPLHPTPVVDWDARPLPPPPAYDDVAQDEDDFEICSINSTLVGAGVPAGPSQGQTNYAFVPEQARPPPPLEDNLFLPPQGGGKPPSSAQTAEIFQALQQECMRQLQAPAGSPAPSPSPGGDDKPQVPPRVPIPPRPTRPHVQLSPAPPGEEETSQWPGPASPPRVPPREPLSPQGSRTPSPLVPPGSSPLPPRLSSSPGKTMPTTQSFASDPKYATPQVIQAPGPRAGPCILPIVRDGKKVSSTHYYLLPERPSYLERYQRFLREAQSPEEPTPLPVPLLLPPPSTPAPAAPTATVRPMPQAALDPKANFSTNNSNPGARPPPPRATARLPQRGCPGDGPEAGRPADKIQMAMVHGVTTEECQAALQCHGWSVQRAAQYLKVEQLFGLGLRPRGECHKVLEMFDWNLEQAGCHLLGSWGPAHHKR
# Ephrin type-A receptor 4 = Ephrin type-A receptor 4 (Homo sapiens, UniProt P54764); test: Inhibition of human recombinant EPHA4 (601 to 892 residues) using poly(Glu,Tyr)4:1 as substrate incubated for 40 mins in presence of [gamma33P-ATP] by radiometric scintillation counting analysis; how it was run: as §2
# Sequence of Ephrin type-A receptor 4 (P54764 whole entry, the tested form may be a part): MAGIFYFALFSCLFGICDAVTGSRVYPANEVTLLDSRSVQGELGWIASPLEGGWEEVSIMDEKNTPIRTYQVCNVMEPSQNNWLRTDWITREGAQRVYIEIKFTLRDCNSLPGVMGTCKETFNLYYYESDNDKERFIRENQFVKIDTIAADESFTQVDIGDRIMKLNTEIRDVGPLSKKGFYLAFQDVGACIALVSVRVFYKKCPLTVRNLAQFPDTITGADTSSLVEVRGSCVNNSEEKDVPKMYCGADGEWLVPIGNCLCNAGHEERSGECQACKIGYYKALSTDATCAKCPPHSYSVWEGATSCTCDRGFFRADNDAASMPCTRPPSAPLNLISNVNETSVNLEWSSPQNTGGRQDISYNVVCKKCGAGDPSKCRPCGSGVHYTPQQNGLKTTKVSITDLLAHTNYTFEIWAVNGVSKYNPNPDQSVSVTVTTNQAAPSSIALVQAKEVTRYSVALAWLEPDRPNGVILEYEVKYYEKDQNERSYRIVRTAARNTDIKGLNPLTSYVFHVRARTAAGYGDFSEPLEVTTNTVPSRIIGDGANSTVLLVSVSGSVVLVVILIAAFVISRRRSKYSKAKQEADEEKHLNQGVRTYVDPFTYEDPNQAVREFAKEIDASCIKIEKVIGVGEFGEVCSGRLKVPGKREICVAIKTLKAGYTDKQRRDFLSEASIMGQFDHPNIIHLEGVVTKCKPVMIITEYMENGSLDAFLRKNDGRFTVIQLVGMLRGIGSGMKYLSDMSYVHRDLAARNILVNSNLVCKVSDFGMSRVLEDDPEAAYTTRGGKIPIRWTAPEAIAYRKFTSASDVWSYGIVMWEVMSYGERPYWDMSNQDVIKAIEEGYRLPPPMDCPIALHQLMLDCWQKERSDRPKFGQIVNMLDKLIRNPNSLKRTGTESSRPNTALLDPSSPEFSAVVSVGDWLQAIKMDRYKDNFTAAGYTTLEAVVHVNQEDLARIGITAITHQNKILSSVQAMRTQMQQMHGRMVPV
# [5] = Acute toxicity in male Sprague-Dawley rat assessed as increase in body weight at 200 mg/kg, po administered as single dose measured after day 9 and monitored every 3 days; type: organism-based; settings: in vivo, 72 h, time >9 day
# How it was run: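 Sprague-Dawley rats (n = 3) received a single oral dose of 200 mg/kg in sterile water with 25% (v/v) PEG400 plus 5% DMSO. Behaviour and side effects were monitored daily, and average body weight was measured every 3 days.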
# MDA-MB-231 [6] = test: Induction of apoptosis in human MDA-MB-231 cells assessed as necrotic cells at 0.01 uM incubated for 24 hrs by annexin V-FITC and propidium iodide staining based flow cytometry analysis (reference value: 0.2 %); type: functional
# Mus musculus = test: In vivo inhibition of MEK in SCID mouse xenografted with human MDA-MB-231 cells assessed as reduction in phosphorylation of MEK in tumor tissue at 40 mg/kg, po QD for 21 days by immunohistochemical analysis; type: functional, organism-based; settings: dose 40.0 mg/kg/day, time 21.0 day
# How it was run: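 Tumors taken from xenografted SCID mice dosed orally at 40 mg/kg/q.d. or given control; mice euthanized at set times. Tumors formalin-fixed and paraffin-embedded, stained by immunohistochemistry for phospho-proteins, and imaged by light microscopy.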
# [7] = molecular target: Proto-oncogene tyrosine-protein kinase Src (Homo sapiens) (UniProt P12931); test: Inhibition of Src in human MDA-MB-231 cells assessed as inhibition of STAT3 phosphorylation at 0.1 to 0.3 uM incubated for 20 hrs by Western blot analysis; type: cell-based; settings: dose 0.1-0.3 µM
# Sequence of Proto-oncogene tyrosine-protein kinase Src (Homo sapiens) (P12931 2-536 limits assumed): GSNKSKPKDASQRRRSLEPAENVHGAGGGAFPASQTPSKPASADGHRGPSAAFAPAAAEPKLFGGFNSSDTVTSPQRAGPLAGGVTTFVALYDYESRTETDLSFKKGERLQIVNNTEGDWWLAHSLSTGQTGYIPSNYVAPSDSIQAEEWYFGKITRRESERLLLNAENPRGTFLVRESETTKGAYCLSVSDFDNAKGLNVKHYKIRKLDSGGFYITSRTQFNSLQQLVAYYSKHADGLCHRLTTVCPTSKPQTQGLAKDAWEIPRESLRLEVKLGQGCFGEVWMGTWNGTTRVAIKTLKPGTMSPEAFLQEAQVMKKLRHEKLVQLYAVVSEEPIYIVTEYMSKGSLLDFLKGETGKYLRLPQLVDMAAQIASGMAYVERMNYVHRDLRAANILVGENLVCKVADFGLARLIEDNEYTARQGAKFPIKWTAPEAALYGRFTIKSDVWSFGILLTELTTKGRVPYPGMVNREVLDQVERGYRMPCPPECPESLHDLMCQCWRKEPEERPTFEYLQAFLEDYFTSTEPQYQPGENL
# How it was run: (§3)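 MDA-MB-231 cells treated with a series of concentrations for 20 h at 37 °C. Cells washed with ice-cold saline and lysed in RIPA buffer with protease cocktail. Lysates cleared at 12000 rpm for 10 min at 4 °C and protein quantified by Bradford. Equal protein separated by SDS-PAGE, transferred to PVDF and probed with antibodies.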
# HepG2 = test: Antiproliferative activity against human HepG2 cells assessed as reduction in cell viability incubated for 72 hrs by MTT assay; type: ADME, cell-based; settings: HepG2, 72 h
# MDA-MB-231 [8] = test: Induction of apoptosis in human MDA-MB-231 cells assessed as early apoptotic cells at 0.1 uM incubated for 24 hrs by annexin V-FITC and propidium iodide staining based flow cytometry analysis (reference value: 2 %); type: functional
# MV4-11 = test: Antiproliferative activity against human MV4-11 cells assessed as reduction in cell viability incubated for 72 hrs by MTT assay; type: functional, cell-based; settings: MV4-11, 72 h
# How it was run: (§4)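 MTT viability assay. ATCC cell lines were grown in designated medium with 10% FBS at 37 °C, 5% CO2. Cells seeded at 1500−30000 per well and incubated 24 h, then exposed to compound (0−10 μg/mL) for 72 h. MTT added for 2−4 h. Formazan dissolved in DMSO (adherent) or acidified SDS overnight (suspension), absorbance read at 570 nm. Triplicates; IC50 calculated.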
# [9] = Acute toxicity in Sprague-Dawley rat assessed as histopathological changes in lungs at 100 mg/kg, po administered as single dose measured after 24 hrs by H and E staining based light microscope analysis; type: organism-based; settings: in vivo
# How it was run: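 Sprague-Dawley rats received a single oral dose of 100 mg/kg in sterile water with 25% (v/v) PEG400 plus 5% DMSO. Organs were examined by histology and immunohistochemistry for pathological changes. Behaviour and side effects were checked daily.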
# MDA-MB-231 [10] = test: Inhibition of tumor mitotic index in SCID mouse xenografted with human MDA-MB-231 cells assessed as reduction in Ki67 expression at 40 mg/kg, po QD for 21 days by immunohistochemical staining analysis; type: functional, organism-based; settings: dose 40.0 mg/kg/day, time 21.0 day
# How it was run: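 SCID mice carried subcutaneous MDA-MB-231 xenografts (5 × 10^6 cells in 100 μL). Oral dosing in water with 25% PEG400 and 5% DMSO began at 150–200 mm3. Tumours were removed at the end of study, formalin-fixed and paraffin-embedded, then immunostained.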
# Danio rerio = organism: Danio rerio; test: Antiangiogenesis activity in EGFP-labelled zebrafish embryo assessed as reduction in formation of intersegmental vessels at 1.25 to 5 uM incubated for overnight by fluorescence microscopic analysis; type: functional, organism-based; settings: dose 1.25-5 µM
# How it was run: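 Transgenic FLK:EGFP zebrafish kept at 28 °C, pH 7.2−7.4, 14 h light/10 h dark. Embryos at 30 hpf incubated overnight with compound at 1.25, 2.5 or 5 μM beside a blank control. Fish anaesthetized, then vessels imaged by fluorescence microscopy.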
# L02 = test: Cytotoxicity against human L02 cells assessed as reduction in cell viability incubated for 72 hrs by MTT assay; type: cell-based; settings: L02, 72 h; how it was run: as §4
# MDA-MB-231 [11] = test: Antiproliferative activity against human MDA-MB-231 cells assessed as reduction in cell viability incubated for 72 hrs by MTT assay; type: functional, cell-based; settings: MDA-MB-231, 72 h; how it was run: as §4
# [12] = molecular target: Platelet-derived growth factor receptor alpha (Homo sapiens, UniProt P16234); test: Inhibition of human recombinant PDGFRalpha (550 to end residues) using poly(Glu, Tyr)4:1 as substrate incubated for 40 mins in presence of [gamma33P-ATP] by radiometric scintillation counting analysis; how it was run: as §2
# Sequence of Platelet-derived growth factor receptor alpha (P16234 whole entry): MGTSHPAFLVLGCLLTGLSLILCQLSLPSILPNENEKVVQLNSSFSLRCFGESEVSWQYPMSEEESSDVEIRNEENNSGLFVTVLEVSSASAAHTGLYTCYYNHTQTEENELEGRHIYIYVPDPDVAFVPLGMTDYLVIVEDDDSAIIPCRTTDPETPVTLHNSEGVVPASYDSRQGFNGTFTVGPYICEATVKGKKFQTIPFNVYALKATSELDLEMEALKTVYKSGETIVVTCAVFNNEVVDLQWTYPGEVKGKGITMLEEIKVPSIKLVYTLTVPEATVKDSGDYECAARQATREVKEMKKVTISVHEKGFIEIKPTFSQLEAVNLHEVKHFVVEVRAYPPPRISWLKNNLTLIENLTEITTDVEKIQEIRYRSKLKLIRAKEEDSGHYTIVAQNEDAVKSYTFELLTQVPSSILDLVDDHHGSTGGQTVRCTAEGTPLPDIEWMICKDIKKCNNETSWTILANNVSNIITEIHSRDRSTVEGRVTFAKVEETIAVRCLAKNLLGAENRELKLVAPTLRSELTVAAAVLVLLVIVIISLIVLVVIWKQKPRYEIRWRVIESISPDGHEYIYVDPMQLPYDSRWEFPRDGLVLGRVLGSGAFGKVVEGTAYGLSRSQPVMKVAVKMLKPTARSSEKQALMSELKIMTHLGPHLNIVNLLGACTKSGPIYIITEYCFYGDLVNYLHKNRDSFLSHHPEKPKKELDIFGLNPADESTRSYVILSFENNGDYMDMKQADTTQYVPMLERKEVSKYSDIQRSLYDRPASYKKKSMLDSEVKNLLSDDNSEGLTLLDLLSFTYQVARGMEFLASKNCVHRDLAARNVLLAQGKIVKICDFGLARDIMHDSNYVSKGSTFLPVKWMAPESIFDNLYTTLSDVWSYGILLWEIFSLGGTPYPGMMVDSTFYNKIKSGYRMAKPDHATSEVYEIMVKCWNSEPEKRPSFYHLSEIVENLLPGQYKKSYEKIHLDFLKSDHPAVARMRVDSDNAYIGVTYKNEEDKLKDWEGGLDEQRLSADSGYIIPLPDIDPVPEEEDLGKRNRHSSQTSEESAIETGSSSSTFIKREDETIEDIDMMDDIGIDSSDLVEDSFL
# DU-145 = test: Antiproliferative activity against human DU-145 cells assessed as reduction in cell viability incubated for 72 hrs by MTT assay; type: functional, cell-based; settings: DU-145, 72 h; how it was run: as §4
# MDA-MB-231 [13] = test: Inhibition of Fra1 phosphorylation in human MDA-MB-231 cells at >0.03 uM incubated for 20 hrs by Western blot analysis; type: functional, cell-based; settings: dose microM >0.03, time 20.0 hrs; how it was run: as §3
structure (smiles),measurement,setting,value
Cc1ccc(NC(=O)c2ccc(C)c(C(F)(F)F)c2)cc1C#Cc1nn([C@H]2CC[C@H](O)CC2)c2ncnc(N)c12,"remaining at 1 h, 1 µM",[1],> 90%
same,Activity,MDA-MB-231 [2],67.94%
same,IC50,[3],0.12 µM
same,"remaining at 1 h, 1 µM",[4],> 90%
same,IC50,Activated CDC42 kinase 1,0.175 µM
same,IC50,Ephrin type-A receptor 4,0.227 µM
same,Activity,[5],Non-Toxic
same,Activity,MDA-MB-231 [6],0.42%
same,inhibition,Mus musculus,Active
same,inhibition,[7],Active
same,IC50,HepG2,> 10 µM
same,Activity,MDA-MB-231 [8],13.48%
same,IC50,MV4-11,0.138 µM
same,Activity,[9],Non-Toxic
same,inhibition,MDA-MB-231 [10],Active
same,Activity,Danio rerio,Active
same,IC50,L02,> 10 µM
same,IC50,MDA-MB-231 [11],0.03 µM
same,IC50,[12],1.29 µM
same,IC50,DU-145,> 10 µM
same,inhibition,MDA-MB-231 [13],Active
